The test system of data set [1] is UO-31. Put plainly: Potency index, ratio of paclitaxel IC50 to compound IC50 for taxane-resistant human UO31 cells after 72 hrs by CellTiter 96 aqueous nonradioactive cell proliferation assay. The data set is classed as functional.
A short description of data set [2]: Toxicity in Crl:NU(NCr)-Foxn1 nu mouse xenografted with human […] cells assessed as maximum body weight loss at 50 mg/kg, ip qd administered for 3 consecutive days followed by 2 days of rest for 3 cycles measured after 7 days post dose relative to control. The conditions noted are these: in vivo, 168 h. The data set is classed as organism-based. The gist of the method: (§1)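 Female athymic nude mice bearing subcutaneous xenografts, started from cultured cells (NCI-H460, Calu-6, NCI-H69, LOX-IMVI) or from serially passaged tumour fragments (NCI-H522). Mice were grouped into vehicle and treatment arms at tumour volumes of about 75-200 mm3. Dosing was ip at 5-10 mL/kg in 22% ethanol, 38% PEG400, 40% 20 mM Na citrate pH 5.0. Caliper volumes were taken as (length × width2)/2. Treated and control delta weights were median tumour weight minus staging-day median.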
(In general: A xenograft is tissue or cells of one species grown in another, often human tumour cells in immunodeficient mice.)

The test system of data set [3] is OVCAR-4. Put plainly: Antiproliferative activity against taxane-resistant human OVCAR4 cells after 72 hrs by CellTiter 96 aqueous nonradioactive cell proliferation assay. Conditions: OVCAR-4, 72 h. The data set is classed as functional, cell-based. The gist of the method:
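Antiproliferation in cultured tumour cells, at least 3 replicate wells per concentration per experiment. NCI-H460 came from ATCC. M14, NCI/ADR-RES, OVCAR-4, HCT-15, ACHN and SF-295 came from the National Cancer Institute. IC50 reported from single experiments where no SD is given.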

The subject of data set [4] is NCI-H69. Put plainly: Antitumor activity against human NCI-H69 cells xenografted in Crl:NU(NCr)-Foxn1 nu mouse assessed as tumor growth inhibition at 60 mg/kg, ip dosed on day 1 followed by 4 days rest and subsequently dosed at 60 mg/kg, ip qd administered for 3 consecutive days followed by 2 days of rest for 2 cycles relative to control. The data set is classed as functional. Conditions: read-out: TGI. The gist of the method: as §1

The nature of data set [5]: Toxicity in Crl:NU(NCr)-Foxn1 nu mouse xenografted with human Calu6 cells assessed as maximum body weight loss at 60 mg/kg, ip qd administered for 3 consecutive days followed by 2 days of rest for 4 cycles measured after 2 days post dose relative to control. Conditions: in vivo, 48 h. The data set is classed as organism-based. The gist of the method: as §1
The nature of data set [6]: Toxicity in Crl:NU(NCr)-Foxn1 nu mouse xenografted with human NCI-H460 cells assessed as mortality at 40 mg/kg, ip qd administered for 3 consecutive days followed by 2 days of rest for 3 cycles. The data set is classed as organism-based. Conditions: in vivo, 48 h. Summed up:
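Female athymic nude mice bearing subcutaneous xenografts started from cultured human tumor cells. Mice were split into vehicle and treatment groups once tumors reached about 75-200 mm3. Dosing was ip at 5-10 mL/kg in 22% ethanol, 38% PEG400, 40% 20 mM Na citrate pH 5.0. Deaths per group were recorded alongside maximum mean bodyweight loss.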

The subject of data set [7] is NCI/ADR-RES. Put plainly: Potency index, ratio of paclitaxel IC50 to compound IC50 for taxane-resistant human NCI/ADR-RES cells after 72 hrs by CellTiter 96 aqueous nonradioactive cell proliferation assay. The class given is functional.
Data set [8] can be described thus: Toxicity in Crl:NU(NCr)-Foxn1 nu mouse xenografted with human Calu6 cells assessed as maximum body weight loss at 50 mg/kg, ip qd administered for 3 consecutive days followed by 2 days of rest for 4 cycles measured after 17 days post dose relative to control. The data set is classed as organism-based. The conditions noted are these: in vivo, 408 h. Summed up:
as §1

The structures appear in SMILES notation. pIC50: −log10 of the molar value.

For the compound `C=CC[C@H]1C[C@]2([C@H](C)Cc3cc(O)c(OC)cc3F)OCOC2=CC1=O`, the results for the “Ratio IC50” value in data set [1] and in data set [7] were 34 and >1000, respectively. For the same compound, the Activity is recorded as 8% in data set [2], 2% in data set [5], “Toxic” in data set [6] and 4% in data set [8]. Further, the pIC50 in data set [3] is 8.10. Besides, in data set [4], the inhibition in vivo at 60 mg/kg was 77%.

As a reminder, the pIC50 is −log10 of the IC50, conventionally taken in molar units.

For the origin of these results see ChEMBL document CHEMBL4325827, “Bifidenone: Structure-Activity Relationship and Advanced Preclinical Candidate” (J Med Chem, 2018).
